High-throughput results (PubChem)
MT1-MMP act inh = inhibitors of human MT1-MMP activation. 360,000 tested, 0.061% active. P50281. GFP/RFP ratio change, % at 20 µM. AID 651647. HT1080 RFP-PRO-GFP cells, GFP/RFP ratio fluorescence, overnight; percent of plate control window, DMSO zero;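 active = GFP/RFP ratio change of at least 30% with cell ATP level not reduced by more than half and red fluorescence within 50% of control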
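Assay system: HT1080 RFP-PRO-GFP cells | Dosing: 20 µM single dose, 1% DMSO | Incubation: Cells overnight before dosing, compound overnight, 37 °C, 5% CO2 | Evaluation: GFP/RFP fluorescence ratio | Control set: DMSO-only wells and HT1080 RFP-L50D-GFP cell wells as references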
Exocytosis inh = blocks lytic granule exocytosis; TALL-104 LAMP-1 surface exposure, flow cytometry; cells stimulated with thapsigargin and PMA; inhibition, % at 10 µM; 360,000 tested, 0.66% active;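 active = inhibition above about 55%, limit read from the data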
VLA-4 inh = inhibition in a human VLA-4 binding assay; VLA-4 expressing cells, ligand binding flow cytometry; inhibition, % (about 7 µM as worked out from the volumes in the protocol); 330,000 tested, 0.2% active; in the data active = inhibition above about 50%
FGF22 binding = shifts melting point of recombinant human FGF22 | 340,000 tested, 1.5% active | recombinant FGF22 thermal shift, SYPRO orange fluorescence; percent of sucrose octasulfate shift, DMSO zero | Q9HCT0 | activity (Tm shift, normalised), % at 9.99 µM;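 active = mean Tm shift, scaled 0 neutral to 100 positive control, at about 1.3% or above, every replicate too, limit read from the data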
DAGLB inhibitor = diacylglycerol lipase beta (human) inhibition | Q8NCG7 | HEK293T DAGLB membrane lysate, EnzChek fluorogenic substrate | inhibition, % at 5.17 µM | 340,000 tested, 0.059% active | AID 504411; in the data active = inhibition above about 34%
ABCB6 inh 2 = inhibitors of human ABC transporter ABCB6; K562-ABCB6 porphyrin accumulation, flow cytometry, 1 h; stronger effect = lower value; fluorescence ratio to DMSO, % at 10 µM; 360,000 tested, 0.19% active; AID 602162;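 active = fluorescence ratio to DMSO below 75%, the collection mean minus 3 SD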;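 note: signal is porphyrin accumulated inside mitochondria; lower ratio means ABCB6 inhibition with less porphyrin fluorescence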
Target sequence (Q9NP58 whole entry, looked up): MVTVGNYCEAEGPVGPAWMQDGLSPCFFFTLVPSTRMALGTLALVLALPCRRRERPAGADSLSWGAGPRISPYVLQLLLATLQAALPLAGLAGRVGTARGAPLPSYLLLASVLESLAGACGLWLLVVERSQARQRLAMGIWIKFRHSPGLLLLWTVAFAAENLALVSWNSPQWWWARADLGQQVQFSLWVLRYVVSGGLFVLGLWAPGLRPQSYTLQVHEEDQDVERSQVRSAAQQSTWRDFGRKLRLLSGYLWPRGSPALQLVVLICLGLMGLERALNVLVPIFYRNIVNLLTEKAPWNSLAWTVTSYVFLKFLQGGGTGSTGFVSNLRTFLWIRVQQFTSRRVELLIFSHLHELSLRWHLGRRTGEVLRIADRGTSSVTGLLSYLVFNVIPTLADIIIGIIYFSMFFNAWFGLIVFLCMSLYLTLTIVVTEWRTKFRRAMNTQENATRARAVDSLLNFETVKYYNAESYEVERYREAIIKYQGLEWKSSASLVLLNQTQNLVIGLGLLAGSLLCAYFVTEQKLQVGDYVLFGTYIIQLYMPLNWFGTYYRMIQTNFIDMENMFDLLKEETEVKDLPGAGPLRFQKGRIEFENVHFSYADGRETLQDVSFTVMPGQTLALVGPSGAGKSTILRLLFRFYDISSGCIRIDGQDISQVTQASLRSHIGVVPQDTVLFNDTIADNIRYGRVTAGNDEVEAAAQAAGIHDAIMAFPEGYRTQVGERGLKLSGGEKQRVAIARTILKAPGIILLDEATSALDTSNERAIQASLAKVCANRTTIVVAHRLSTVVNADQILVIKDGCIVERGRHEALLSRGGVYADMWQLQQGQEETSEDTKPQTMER
Each line names hits and unclear results; the compound was inactive in the other large screens; ! = not active in a repeat. Compounds with a hit are over-represented: about 2% of the library has one in this group of screens.

O=C(Nc1ccccc1)Nc1cc(OCC(F)(F)F)cc(OCC(F)(F)F)c1	FGF22 binding 44 (no result: VLA-4 inh)
Cc1ccc(-c2cnc3c(c2)C(=O)N([C@@H](C)CO)C[C@@H](C)[C@@H](CN(C)S(C)(=O)=O)O3)cc1	none (no result: MT1-MMP act inh, Exocytosis inh, VLA-4 inh, DAGLB inhibitor, ABCB6 inh 2)
C[C@@H]1CN([C@H](C)CO)C(=O)Cc2cc(NC(=O)C3CC3)ccc2O[C@H]1CN(C)S(=O)(=O)c1ccc(F)cc1	none (no result: MT1-MMP act inh, Exocytosis inh, VLA-4 inh, DAGLB inhibitor, ABCB6 inh 2)
Cc1cc(C)cc(N(C(=O)c2sc(C)nc2C)C(C(=O)NC(C)(C)C)c2ccncc2)c1 (centres undefined)	FGF22 binding 43
CC(NC(=O)COC(=O)c1nc(Cl)ccc1Cl)c1ccccc1 (centres undefined)	FGF22 binding 44
CO[C@@H](CN(C)Cc1nccs1)[C@H](C)CN([C@@H](C)CO)S(=O)(=O)c1ccc(C)cc1	none (no result: MT1-MMP act inh, Exocytosis inh, VLA-4 inh, DAGLB inhibitor, ABCB6 inh 2)
CC(=O)N1N=C(c2ccc3ccccc3c2)OC1(C)C	none (no result: FGF22 binding)
O=S(=O)(NCC[C@H]1CC[C@H](NS(=O)(=O)c2cccc(F)c2)[C@@H](CO)O1)c1cccc(F)c1	none (no result: MT1-MMP act inh, Exocytosis inh, VLA-4 inh, DAGLB inhibitor, ABCB6 inh 2)
Cc1ccc(NS(=O)(=O)c2ccc(C(=O)NNC(=O)c3ccccc3O)cc2)cc1	none
Cc1ccccc1OCC(=O)Nc1sc2c(c1C#N)CC(C)(C)NC2(C)C	Exocytosis inh 59
O=C(NN1C(=O)C2C(C1=O)C1C=CC2C12CC2)c1cccnc1 (centres undefined)	FGF22 binding 44
C[C@H](CO)N1C[C@H](C)[C@H](CN(C)S(=O)(=O)c2cn(C)cn2)Oc2ncc(C3=CCCC3)cc2C1=O	none (no result: MT1-MMP act inh, Exocytosis inh, VLA-4 inh, DAGLB inhibitor, ABCB6 inh 2)
Cc1cccc(-c2cc(NCCc3cccnc3)n3nccc3n2)c1	FGF22 binding 43 (no result: VLA-4 inh, DAGLB inhibitor)
CC(=O)c1ccc(NC(=O)CSc2nnc(Cn3cnc4ccccc43)o2)cc1	FGF22 binding 43
CCC(=O)/C=C1/Sc2ccc(OC)cc2N1CC	none
CCC1CN(S(=O)(=O)c2cc(-c3cc(C)no3)ccc2OC)c2cc(C)ccc2O1 (centres undefined)	Exocytosis inh 70
O=C(C[C@@H]1CC[C@H]2[C@@H](COC[C@@H](O)CN2C(=O)c2ccccc2F)O1)N1CCOCC1	none (no result: MT1-MMP act inh, Exocytosis inh, VLA-4 inh, DAGLB inhibitor, ABCB6 inh 2)
C[C@@H]1CN([C@@H](C)CO)C(=O)c2cc(NS(=O)(=O)c3cccs3)ccc2O[C@@H](C)CCCCO[C@@H]1CN(C)C(=O)Nc1ccc(F)cc1	none (no result: MT1-MMP act inh, Exocytosis inh, VLA-4 inh, DAGLB inhibitor, ABCB6 inh 2)
CCOC(=O)CNC(=O)CSc1nnc(NC(=O)c2ccccc2Cl)s1	FGF22 binding 43
CC1CCN(S(=O)(=O)c2ccc3c(c2)C(=NO)c2cc(S(=O)(=O)N4CCC(C)CC4)ccc2-3)CC1	ABCB6 inh 2 70 (no result: FGF22 binding)
CN(C)CCC(=O)N1C/C(=C/c2ccccc2)C(=O)/C(=C\c2ccccc2)C1	Exocytosis inh 68 (no result: VLA-4 inh)
Cc1ccc2nc(C(=O)N3CCc4c([nH]c5ccccc45)C3c3ccccn3)cn2c1 (centres undefined)	FGF22 binding 43
CC(C)NC(=O)Nc1ccc2c(c1)C(=O)N([C@@H](C)CO)C[C@@H](C)[C@H](CN(C)C(=O)NC1CCCCC1)OCCCC[C@H](C)O2	none (no result: MT1-MMP act inh, Exocytosis inh, VLA-4 inh, DAGLB inhibitor, ABCB6 inh 2)
COc1ccc(NC(=O)Nc2ccc3c(c2)CC(=O)N([C@@H](C)CO)C[C@@H](C)[C@@H](CN(C)Cc2ccncc2)O3)cc1	none (no result: MT1-MMP act inh, Exocytosis inh, VLA-4 inh, DAGLB inhibitor, ABCB6 inh 2)
COc1ccc(C(=O)N/C(=C\c2cccc([N+](=O)[O-])c2)C(=O)Nc2cccc(C(=O)O)c2)cc1	FGF22 binding 43
CC1(C)CN=C(c2ccccc2)NC1	FGF22 binding 43.4 (no result: VLA-4 inh)
C[C@H](CO)N1C[C@H](C)[C@@H](CN(C)C(=O)Nc2ccccc2)OCCCC[C@H](C)Oc2ccc(NC(=O)Nc3ccc(F)cc3)cc2C1=O	none (no result: MT1-MMP act inh, Exocytosis inh, VLA-4 inh, DAGLB inhibitor, ABCB6 inh 2)
CN(C)S(=O)(=O)c1ccc2c(c1)nc(CCC(=O)O)n2C	none (no result: VLA-4 inh, FGF22 binding)
C[C@H](CO)N1C[C@H](C)[C@@H](CN(C)S(=O)(=O)c2cn(C)cn2)Oc2ccc(NC(=O)Cn3cnnn3)cc2C1=O	FGF22 binding 44!
CN1CCN(NC(=S)NC2CCCC2)CC1	FGF22 binding 43
COc1ccc(NC(=O)N2CCN(C(=O)Nc3ccc(OC)cc3)CC2)cc1	none
Cc1ccccc1-c1ccc([C@H]2[C@H]3CN(C(=O)NC4CCCC4)CC(=O)N3[C@H]2CO)cc1	none (no result: MT1-MMP act inh, Exocytosis inh, VLA-4 inh, DAGLB inhibitor, ABCB6 inh 2)
Cc1noc(C)c1S(=O)(=O)Nc1ccc2c(c1)C(=O)N([C@@H](C)CO)C[C@@H](C)[C@H](CN(C)S(=O)(=O)c1cn(C)cn1)OCCCC[C@@H](C)O2	FGF22 binding 34 (no result: MT1-MMP act inh, Exocytosis inh, VLA-4 inh, DAGLB inhibitor, ABCB6 inh 2)
O=C(CC1C(=O)NCCN1Cc1ccc(-c2ccccc2)cc1)NCCc1ccccn1 (centres undefined)	none
Cc1ccc(/C=C/C(=O)NC2CCCCCCC2)o1	Exocytosis inh 58 (no result: FGF22 binding)
O=C(COC(=O)c1nc(Cl)ccc1Cl)NNC(=O)c1ccccc1	none (no result: FGF22 binding)
Fc1ccc(-c2nc3c4ccccc4ccn3c2Cc2cccc(F)c2)cc1	none (no result: MT1-MMP act inh, Exocytosis inh, VLA-4 inh, DAGLB inhibitor, ABCB6 inh 2)
C[C@H]1CN([C@@H](C)CO)C(=O)Cc2cc(NC(=O)Cn3cnnn3)ccc2O[C@@H]1CN(C)Cc1ccncc1	none (no result: MT1-MMP act inh, Exocytosis inh, VLA-4 inh, DAGLB inhibitor, ABCB6 inh 2)
Cc1cccc(NC(=O)c2ccc(S(=O)(=O)NCc3cccnc3)cc2)c1C	none
COc1ccc(S(=O)(=O)Nc2ccc3c(c2)CC(=O)N([C@@H](C)CO)C[C@@H](C)[C@H](CN(C)Cc2ccc(-c4ccccc4)cc2)O3)cc1	none (no result: MT1-MMP act inh, Exocytosis inh, VLA-4 inh, DAGLB inhibitor, ABCB6 inh 2)
C/C=C/c1cnc2c(c1)C(=O)N([C@H](C)CO)C[C@@H](C)[C@@H](CN(C)C(=O)CN1CCOCC1)O2	none (no result: MT1-MMP act inh, Exocytosis inh, VLA-4 inh, DAGLB inhibitor, ABCB6 inh 2)
CCOCC(=O)Nc1cc(C(=O)NCCc2ccccc2)ccc1Cl	FGF22 binding 11
COc1ccc(C#Cc2ccc3c(c2)[C@H]2[C@H](CCN2C(=O)NC(C)C)[C@H](CO)N3C)cc1	none (no result: MT1-MMP act inh, Exocytosis inh, VLA-4 inh, DAGLB inhibitor, ABCB6 inh 2)
COc1ccc(/C=N/NC(=O)c2sc(C)nc2C)cc1	FGF22 binding 43
C/C(CC(=O)Nc1ccc(C)c(Cl)c1)=N\NC(=O)c1ccncc1	FGF22 binding 44 (no result: VLA-4 inh)
COCC#Cc1ccc([C@@H]2[C@@H](CO)N3C(=O)CN(C(=O)C4CCCCC4)C[C@@H]23)cc1	none (no result: MT1-MMP act inh, Exocytosis inh, VLA-4 inh, DAGLB inhibitor, ABCB6 inh 2)
CN1/C(=C/C(=O)c2nc(S(C)(=O)=O)ncc2Cl)C(C)(C)c2ccccc21	Exocytosis inh 58 (no result: FGF22 binding)
COc1cc([N+](=O)[O-])c(C)cc1NC(=O)c1ccc(OC)c(OC)c1	FGF22 binding 43 (no result: VLA-4 inh)
C[C@H]1CCCCO[C@@H](CN(C)C(=O)Nc2cccc3ccccc23)[C@@H](C)CN([C@@H](C)CO)C(=O)c2cc(NC(=O)Cc3ccccc3)ccc2O1	none (no result: MT1-MMP act inh, Exocytosis inh, VLA-4 inh, DAGLB inhibitor, ABCB6 inh 2)
CC1CCC(C(C)C)C(OC(=O)Cn2c(-c3ccccc3)[n+](C)c3ccccc32)C1 (centres undefined)	none
COc1ccc(NC(=O)Nc2ccc3c(c2)C(=O)N([C@@H](C)CO)C[C@@H](C)[C@H](CN(C)C(=O)Nc2ccc(C(F)(F)F)cc2)OCCCC[C@@H](C)O3)cc1	FGF22 binding 1.2 (no result: MT1-MMP act inh, Exocytosis inh, VLA-4 inh, DAGLB inhibitor, ABCB6 inh 2)
O=C(NCc1nc2ccccc2[nH]1)C1=C[C@@H](c2ccccc2)C[C@@H](OCc2ccc(CO)cc2)O1	Exocytosis inh 71
COc1ccccc1OCC(=O)NNC(=O)CCCC(=O)NNC(=O)COc1ccccc1OC	none
COC1=CC(=O)C(C2CC(=O)c3c(O)cc(O)cc3O2)=CC1=O (centres undefined)	Exocytosis inh 67 (no result: VLA-4 inh)
CN(C)c1ccc(C2(O)C(=O)c3ccccc3C2=O)cc1	none
Cc1cccc(OCc2n(CC(=O)OC3CC(C)CCC3C(C)C)c3ccccc3[n+]2C)c1 (centres undefined)	Exocytosis inh 89.0 (no result: FGF22 binding)
CCCCNC(=O)Cc1ccc(Br)cc1	FGF22 binding 44
Cc1ccc(NC(=O)CSc2nc3[nH]ncc3c(=O)[nH]2)cc1	FGF22 binding 44
